High-throughput results from PubChem.
An excerpt weighted towards active compounds, which were near 1.5% of everything screened.
TbMetRS inhib: Trypanosoma brucei MetRS inhibition. hit rate 0.4% among 360,000. purified T. brucei MetRS, ATP depletion, Kinase-Glo luminescence. inhibition, % at 11.9 µM;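 active = inhibition above a per-plate cutoff of the control wells' mean inhibition plus 3 SD, cut at about 5.5% in these data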;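 note: 0% = DMSO wells median and 100% = median of wells with control inhibitor compound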
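Test system: purified T. brucei MetRS enzyme. Also added: ATP, methionine and E. coli bulk tRNA substrates. Compound: 11.9 µM single point. Schedule: 15 min enzyme-compound preincubation, 2 h reaction, 10 min detection, 25 °C. Signal: luciferase luminescence of residual ATP, Kinase-Glo. Evaluation: percent inhibition versus plate control medians. Controls: DMSO wells, low control.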
MsrA act: activators of bovine methionine sulfoxide reductase A | purified bovine MsrA, absorbance read-out | activation, % at 10.6 µM | hit rate 0.3% among 360,000 | AID 602163; in the data active = activation above about 7.5%;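 note: 0% = vehicle and 100% = reference activator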
procasp3 activ: procaspase-3 (human) activation; activation, % at 8.5 µM; recombinant procaspase-3 D3A, Ac-DEVD-pNA absorbance 405 nm; AID 463141; P42574; hit rate 0.11% among 330,000;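 active = activation above the mean of all tested compounds plus 3 SD, cut at about 21% in these data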;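 note: 0% = DMSO alone and 100% = DMSO wells spiked with extra 5 µM PC-3 D3A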
Target sequence (P42574 whole entry D9A/D28A/D175A): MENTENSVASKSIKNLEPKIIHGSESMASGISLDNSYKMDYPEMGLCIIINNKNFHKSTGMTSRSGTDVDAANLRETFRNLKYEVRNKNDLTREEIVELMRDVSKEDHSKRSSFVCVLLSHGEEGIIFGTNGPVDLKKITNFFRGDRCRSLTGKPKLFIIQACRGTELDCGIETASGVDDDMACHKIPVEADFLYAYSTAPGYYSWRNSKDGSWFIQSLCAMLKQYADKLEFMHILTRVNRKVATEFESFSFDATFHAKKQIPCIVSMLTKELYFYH
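Compound: 8.5 µM single point, 0.8% DMSO / Material: Autoprocessing-dead procaspase-3 D3A mutant enzyme / Timing: 1 h preincubation plus 2 h reaction at 25 °C / Medium: Zinc-free HEPES/NaCl buffer with 0.01% Triton X-100 at pH 7.4 / Technique: 405 nm absorbance of p-nitroaniline, reads at 0 and 120 min / Repeats: one well per compound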
MsrA inh: inhibitors of bovine MsrA | purified bovine MsrA, absorbance read-out | inhibition, % at 15.5 µM | hit rate 0.75% among 360,000; in the data active = inhibition above about 4.5%;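 note: 0% = vehicle wells with enzyme and 100% = reference inhibitor wells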
proCasp7 act: activates human procaspase-7, counter-screen for procaspase-3 activators | P55210 | recombinant procaspase-7, Ac-DEVD-pNA absorbance 405 nm; D23A/D198A/D206A triple mutant, cannot self-cleave; scale: DMSO 0, 5 µM enzyme 100 | activation, % at 8.5 µM | hit rate 0.093% among 330,000 | AID 463210;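 active = percent activation above the screen-wide mean plus 3 SD, cut at about 25% in these data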
Target sequence (P55210 whole entry D23A/D198A/D206A): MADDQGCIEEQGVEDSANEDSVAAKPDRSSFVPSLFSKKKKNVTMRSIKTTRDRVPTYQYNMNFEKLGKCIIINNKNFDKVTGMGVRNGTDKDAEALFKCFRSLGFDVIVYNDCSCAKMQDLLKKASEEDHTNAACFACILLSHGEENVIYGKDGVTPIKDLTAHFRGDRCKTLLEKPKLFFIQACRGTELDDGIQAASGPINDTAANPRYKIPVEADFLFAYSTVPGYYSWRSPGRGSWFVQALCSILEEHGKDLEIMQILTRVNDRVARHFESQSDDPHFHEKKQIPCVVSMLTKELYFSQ
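System: Uncleavable procaspase-7 mutant enzyme; Amount: 2 µM procaspase-7 mutant as dispensed; Schedule: 1 h compound preincubation, 2 h substrate cleavage, 25 °C; Measured by: 405 nm absorbance of p-nitroaniline; Evaluation: percent activation from buffer-corrected 0–120 min absorbance change; Control set: low DMSO alone, high DMSO plus 5 µM PC-7.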
Tb MetRS conf: Trypanosoma brucei MetRS inhibition confirmed; shares compounds with TbMetRS inhib; T. brucei MetRS enzyme, luminescence (ATP depletion); inhibition, % at 11.9 µM; hit rate 93% among 1,400; AID 624412; in the data active = inhibition above about 7%
Jurkat tox: counter-screen for T. brucei MetRS inhibitors: Jurkat cell cytotoxicity. Jurkat cells viability, ATP luminescence. AID 624413. inhibition, % at 8.3 µM. hit rate 12% among 1,400. shares compounds with TbMetRS inhib; in the data active = inhibition above about 15%;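 note: 0% = vehicle and 100% = reference inhibitor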
TbMetRS FP orth: inhibits T. brucei methionyl tRNA synthetase in orthogonal FP test; shares compounds with TbMetRS inhib; inhibition, % at 11.9 µM; purified T. brucei MetRS, fluorescence polarization; AID 651607; hit rate 44% among 1,400; in the data active = inhibition above about 17%;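 note: 0% = vehicle wells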
The depositor's hits bear a star; · = no result shown.

SMILES | TbMetRS inhib | MsrA act | procasp3 activ | MsrA inh | proCasp7 act | Tb MetRS conf | Jurkat tox | TbMetRS FP orth
COc1ccc(NC(=O)COc2cccc(-n3cnnn3)c2)cc1 | 10.0* | -12 | 4 | -1 | -7 | 20* | -1 | 13
CCN(CC)S(=O)(=O)c1ccc(NC(=O)COc2cccc(-n3cnnn3)c2)cc1 | 0 | -1 | -2 | 0 | 7 | · | · | ·
CCOC(=O)N1CCC(Nc2c(Nc3ccc(F)cc3)c(=O)c2=O)CC1 | 36* | 6 | 5 | 0 | 12 | 77* | 12 | 40*
CCc1c(-c2ccc(F)cc2F)ncn1CCc1ccccc1OC | · | · | · | 0 | · | · | · | ·
COc1ccc(N2CCC(CNC(=O)Nc3ccc(Cl)cc3)C2)cc1 (centres undefined) | 14* | -1 | -12 | -1 | -19 | 29* | 11 | 25*
O=C(N[C@H](C(=O)N1CCC[C@H]1C(=O)NC1CCCC1)c1ccccc1)c1ccc(Cl)c(Cl)c1 | · | · | · | 0 | · | · | · | ·
O=C(C=Cc1ccccc1)c1c[nH]c2ccccc2c1=O | 37* | -11 | · | 4 | · | 78* | 93* | 56*
O=C1C2C3C=CC(C3)C2C(=O)N1c1ccc(-c2nc(-c3ccccc3)nc3ccccc23)cc1 (centres undefined) | · | · | · | -1 | · | · | · | ·
COCc1cc(N2CCNC[C@H]2C)ccc1N1CCS(=O)(=O)CC1 | · | · | · | -1 | · | · | · | ·
O=S(=O)(Nc1cc(S(=O)(=O)N2CCOCC2)ccc1NCC1CCCO1)c1ccccc1F (centres undefined) | 0 | -4 | 1 | 0 | -15 | · | · | ·
Nc1nc(Nc2ccccc2)nc2ccccc12 | 19* | -9 | 11 | 1 | 9 | 31* | 20* | 18*
Nc1ccn([C@@H]2O[C@H](C(=O)N[C@H](Cc3ccccc3)C(=O)N3CCSC3)[C@@H](O)[C@H]2O)c(=O)n1 | · | · | · | 0 | · | · | · | ·
CCCCn1c(NS(=O)(=O)c2ccc(C)cc2)c(S(=O)(=O)c2ccccc2)c2nc3ccccc3nc21 | 8.7* | -12 | 11 | 0 | 1 | 8.9* | 0 | 6
O=C(COc1cccc(-n2cnnn2)c1)Nc1ccccc1 | 11* | -3 | -2 | 0 | -1 | 19* | 9 | 17*
O=C(Cc1ccc(Nc2nc3ccc(Br)cc3[nH]2)cc1)NCCc1cccs1 | 84* | 1 | 4 | -2 | -9 | 100* | 11 | 104*
Cc1nn(CC(=O)Nc2ccc(Cl)c(S(=O)(=O)N(C)C)c2)c(C)c1[N+](=O)[O-] | 1 | -5 | 0 | -1 | 3 | · | · | ·
O=C(/C=C/c1ccccc1)c1c[nH]c2ccccc12 | 5 | -9 | 5 | 1 | 11 | · | · | ·
COc1ccc(-c2c(C(=O)c3ccccc3)[nH]c(N)c2C(=O)NCCc2c[nH]c3ccccc23)cc1 | · | · | · | 1 | · | · | · | ·
COCCN1C(=O)c2ccccc2C1c1nc2ccccc2[nH]1 (centres undefined) | 4 | -3 | · | 1 | · | · | · | ·
COc1ccccc1NC(=O)c1ccc(-n2ccnc2)c([N+](=O)[O-])c1 | 8.8* | -1 | 1 | 1 | 5 | 27* | 15 | 22*
O=C(NCC1CC1)c1ccc(Nc2nc3ccc(Br)cc3[nH]2)cc1 | 7.3* | -2 | -4 | 0 | -1 | 46* | 8 | 20*
CN(C)S(=O)(=O)c1cc(NC(=O)c2ccc(-n3ccnc3)c([N+](=O)[O-])c2)ccc1Cl | 9.9* | 0 | -2 | -1 | -8 | 22* | 34* | 14
COc1ccc2c(c1)CCC(C)N2C(=O)C(=O)c1c[nH]c2ccccc12 (centres undefined) | 12* | -3 | -4 | 0 | -5 | 17* | 15 | 10
O=C1c2ccccc2C(c2nc3ccccc3[nH]2)N1c1ccccn1 (centres undefined) | 6.9* | -3 | · | 1 | · | 14* | 7 | 7
S=C(Nc1ccccc1)Nc1nc2ccccc2n1CCOc1ccccc1 | 18* | -1 | -3 | 3 | -13 | 5 | 0 | 3
SMILES | TbMetRS inhib | MsrA act | procasp3 activ | MsrA inh | proCasp7 act | Tb MetRS conf | Jurkat tox | TbMetRS FP orth
COc1ccc(-n2cc(CNCCCn3ccnc3)c(-c3cccc(F)c3)n2)cc1 | 16* | -2 | -6 | 1 | 6 | 5 | 4 | 4
Cc1ccc(NC(=O)CNc2cc(S(=O)(=O)N3CCOCC3)ccc2NCC2CCCO2)cc1F (centres undefined) | 15* | -2 | 2 | 0 | 4 | 21* | -3 | 10
COc1ccccc1C1CC(c2ccc(Cl)cc2Cl)Nc2nc(N)nn21 (centres undefined) | 6.6* | 0 | 1 | 0 | 3 | 15* | 0 | 7
CCCCCCCCN1C(=O)[C@@H](CC(=O)NCc2cccs2)C[C@@]2(C(=O)OC)C1=C[C@H](C1CCCC1)O[C@@H]2C | · | · | · | 0 | · | · | · | ·
Cn1cnc2cc(NCc3ccc(Cl)cc3)ccc21 | 7.2* | 5 | -1 | 0 | 7 | 16* | 1 | 1
CCOc1ccc(CNc2ccc3c(c2)ncn3C)cc1 | 0 | -2 | -11 | 2 | -11 | · | · | ·
O=C(CNc1cc(S(=O)(=O)N2CCOCC2)ccc1NCC1CCCO1)Nc1ccccc1F (centres undefined) | 11* | -7 | 4 | -1 | -5 | 4 | -1 | -5
O=C(Nc1ccccc1)OCCNC(=O)c1cccc(Br)c1 | 5 | -2 | -5 | 0 | 4 | · | · | ·
Cc1ccc(S(=O)(=O)Nc2cc(S(=O)(=O)N3CCOCC3)ccc2NCC2CCCO2)cc1 (centres undefined) | 0 | -2 | -7 | 0 | 5 | · | · | ·
COc1ccc(C2CC(c3cccc(Cl)c3)n3nc(N)nc3N2)cc1 (centres undefined) | 0 | 0 | 3 | 2 | 0 | · | · | ·
O=C(NCc1ccco1)c1cccc(Nc2nc3ccc(Br)cc3[nH]2)c1 | 10* | -6 | 3 | 0 | 8 | 40* | 8 | 32*
CCOc1cc(N2CCOCC2)c(OCC)cc1NC(=O)c1ccc(-n2ccnc2)c([N+](=O)[O-])c1 | 2 | -1 | -6 | 0 | 7 | · | · | ·
O=C(Nc1ccc(Cl)c(Cl)c1)OCCNC(=O)c1cccc(Cl)c1 | 40* | -5 | -4 | 0 | -16 | 58* | 5 | 35*
COc1ccc(OCCn2c(N)nc3ccccc32)cc1 | 39* | -5 | 6 | -1 | 7 | 62* | 0 | 32*
O=C(NCC1CC1)c1ccc2nc([C@@H]3O[C@H](CO)[C@H](O)[C@H](O)[C@H]3O)[nH]c2c1 | 0 | -8 | · | 1 | · | · | · | ·
O=C(Nc1ccc(Br)cc1)c1cccc(-n2cnnn2)c1 | 6.5* | -1 | 3 | -2 | 1 | 13* | 2 | 6
